Assay results taken from ChEMBL document CHEMBL5029150, “Controlling Intramolecular Interactions in the Design of Selective, High-Affinity Ligands for the CREBBP Bromodomain” (J Med Chem, 2021).
Calls of active or inactive are those of the source.

Assays:
Conditions in all cases: dose microM <=1
[1] = molecular target: T1, Transcription intermediary factor 1-alpha (Homo sapiens) (UniProt O15164); assay: Binding affinity to human TRIM24 assessed as dissociation constant up to 1 uM by BROMOscan assay
T1 sequence (whole entry): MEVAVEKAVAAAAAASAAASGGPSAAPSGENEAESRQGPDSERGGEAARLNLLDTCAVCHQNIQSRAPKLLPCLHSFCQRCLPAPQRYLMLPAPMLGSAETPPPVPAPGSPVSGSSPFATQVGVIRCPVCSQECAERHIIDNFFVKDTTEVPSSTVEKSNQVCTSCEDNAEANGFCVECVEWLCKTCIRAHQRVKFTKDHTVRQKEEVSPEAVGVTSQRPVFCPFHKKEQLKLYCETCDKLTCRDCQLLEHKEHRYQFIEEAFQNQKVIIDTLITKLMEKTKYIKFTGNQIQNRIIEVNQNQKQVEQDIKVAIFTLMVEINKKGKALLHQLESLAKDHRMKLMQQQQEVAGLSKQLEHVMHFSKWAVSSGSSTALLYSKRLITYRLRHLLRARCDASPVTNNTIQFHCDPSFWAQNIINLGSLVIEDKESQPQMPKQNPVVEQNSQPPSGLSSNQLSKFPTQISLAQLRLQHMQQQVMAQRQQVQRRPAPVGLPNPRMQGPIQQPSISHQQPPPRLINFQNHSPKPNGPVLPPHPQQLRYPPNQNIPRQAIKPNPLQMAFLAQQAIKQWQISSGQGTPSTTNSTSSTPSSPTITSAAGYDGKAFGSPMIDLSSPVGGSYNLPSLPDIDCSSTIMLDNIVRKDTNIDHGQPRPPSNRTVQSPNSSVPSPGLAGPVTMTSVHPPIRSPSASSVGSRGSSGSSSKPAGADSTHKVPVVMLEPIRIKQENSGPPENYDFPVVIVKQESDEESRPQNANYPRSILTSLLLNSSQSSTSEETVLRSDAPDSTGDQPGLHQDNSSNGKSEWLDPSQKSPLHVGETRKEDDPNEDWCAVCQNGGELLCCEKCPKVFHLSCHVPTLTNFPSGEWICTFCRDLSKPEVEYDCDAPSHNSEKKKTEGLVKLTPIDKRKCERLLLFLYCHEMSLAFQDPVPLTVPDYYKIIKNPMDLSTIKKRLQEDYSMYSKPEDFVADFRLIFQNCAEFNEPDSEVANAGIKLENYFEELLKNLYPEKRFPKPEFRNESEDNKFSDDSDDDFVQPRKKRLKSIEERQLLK
In short: (§1)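 BROMOscan competition binding panel of 12 phylogenetically diverse bromodomains, including the CREBBP and EP300 bromodomains.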

[2] = molecular target: Bromodomain-containing protein 4 (Homo sapiens, UniProt O60885); assay: Binding affinity to human BRD4 bromodomain 1 assessed as dissociation constant up to 1 uM by BROMOscan assay; in short: as §1
[3] = molecular target: Transcription initiation factor TFIID subunit 1 (Homo sapiens) (UniProt P21675); assay: Binding affinity to human TAF1 bromo domain 2 assessed as dissociation constant up to 1 uM by BROMOscan assay; in short: as §1
[4] = molecular target: Histone acetyltransferase KAT2B (Homo sapiens) (UniProt Q92831); assay: Binding affinity to human PCAF assessed as dissociation constant up to 1 uM by BROMOscan assay; in short: as §1
[5] = molecular target: T2, ATPase family AAA domain-containing protein 2B (Homo sapiens) (UniProt Q9ULI0); assay: Binding affinity to human ATAD2B assessed as dissociation constant up to 1 uM by BROMOscan assay; in short: as §1
T2 sequence (whole entry): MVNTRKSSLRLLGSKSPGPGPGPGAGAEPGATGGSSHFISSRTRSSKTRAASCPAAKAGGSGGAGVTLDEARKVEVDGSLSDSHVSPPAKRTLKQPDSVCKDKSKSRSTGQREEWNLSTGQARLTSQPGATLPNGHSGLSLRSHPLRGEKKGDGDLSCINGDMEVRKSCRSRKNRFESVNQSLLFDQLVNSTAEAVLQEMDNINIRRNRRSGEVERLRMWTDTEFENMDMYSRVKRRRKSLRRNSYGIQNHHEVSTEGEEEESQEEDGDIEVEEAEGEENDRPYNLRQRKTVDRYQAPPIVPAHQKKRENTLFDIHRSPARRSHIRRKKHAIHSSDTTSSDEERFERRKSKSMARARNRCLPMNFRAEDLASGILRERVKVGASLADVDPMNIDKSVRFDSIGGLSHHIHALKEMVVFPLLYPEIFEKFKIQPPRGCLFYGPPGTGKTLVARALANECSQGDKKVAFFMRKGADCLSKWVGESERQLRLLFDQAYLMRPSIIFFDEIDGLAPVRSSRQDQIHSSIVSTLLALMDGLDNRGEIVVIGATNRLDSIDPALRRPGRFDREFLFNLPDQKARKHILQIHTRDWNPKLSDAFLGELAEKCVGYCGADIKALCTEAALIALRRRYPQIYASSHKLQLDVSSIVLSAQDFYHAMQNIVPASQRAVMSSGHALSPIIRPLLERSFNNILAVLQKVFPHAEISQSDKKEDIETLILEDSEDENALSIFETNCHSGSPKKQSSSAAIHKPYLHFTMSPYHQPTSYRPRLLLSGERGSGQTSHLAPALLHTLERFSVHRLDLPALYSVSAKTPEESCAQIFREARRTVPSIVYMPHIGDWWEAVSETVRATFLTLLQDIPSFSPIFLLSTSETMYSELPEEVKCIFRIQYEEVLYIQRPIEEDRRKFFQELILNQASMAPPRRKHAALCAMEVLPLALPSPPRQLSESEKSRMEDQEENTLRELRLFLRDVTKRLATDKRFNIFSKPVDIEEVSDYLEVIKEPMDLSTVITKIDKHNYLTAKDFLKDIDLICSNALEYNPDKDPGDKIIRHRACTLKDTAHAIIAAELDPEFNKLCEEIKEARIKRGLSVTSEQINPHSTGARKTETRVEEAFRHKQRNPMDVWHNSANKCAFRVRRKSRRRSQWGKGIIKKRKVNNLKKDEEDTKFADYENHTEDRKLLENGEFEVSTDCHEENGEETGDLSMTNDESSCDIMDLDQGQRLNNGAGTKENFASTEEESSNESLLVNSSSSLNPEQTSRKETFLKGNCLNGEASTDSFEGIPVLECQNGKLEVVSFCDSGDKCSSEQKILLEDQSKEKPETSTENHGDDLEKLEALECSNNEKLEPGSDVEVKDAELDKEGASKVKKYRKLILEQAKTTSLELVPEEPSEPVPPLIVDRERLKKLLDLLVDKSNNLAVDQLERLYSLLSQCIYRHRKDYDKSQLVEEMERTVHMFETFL

[6] = molecular target: Bromodomain-containing protein 2 (Homo sapiens) (UniProt P25440); assay: Binding affinity to human BRD2 bromodomain 1 assessed as dissociation constant up to 1 uM by BROMOscan assay; in short: as §1

Measured: Activity

Transcription initiation factor TFIID subunit 1 (Homo sapiens), sequence (P21675 whole entry, the tested form may be a part): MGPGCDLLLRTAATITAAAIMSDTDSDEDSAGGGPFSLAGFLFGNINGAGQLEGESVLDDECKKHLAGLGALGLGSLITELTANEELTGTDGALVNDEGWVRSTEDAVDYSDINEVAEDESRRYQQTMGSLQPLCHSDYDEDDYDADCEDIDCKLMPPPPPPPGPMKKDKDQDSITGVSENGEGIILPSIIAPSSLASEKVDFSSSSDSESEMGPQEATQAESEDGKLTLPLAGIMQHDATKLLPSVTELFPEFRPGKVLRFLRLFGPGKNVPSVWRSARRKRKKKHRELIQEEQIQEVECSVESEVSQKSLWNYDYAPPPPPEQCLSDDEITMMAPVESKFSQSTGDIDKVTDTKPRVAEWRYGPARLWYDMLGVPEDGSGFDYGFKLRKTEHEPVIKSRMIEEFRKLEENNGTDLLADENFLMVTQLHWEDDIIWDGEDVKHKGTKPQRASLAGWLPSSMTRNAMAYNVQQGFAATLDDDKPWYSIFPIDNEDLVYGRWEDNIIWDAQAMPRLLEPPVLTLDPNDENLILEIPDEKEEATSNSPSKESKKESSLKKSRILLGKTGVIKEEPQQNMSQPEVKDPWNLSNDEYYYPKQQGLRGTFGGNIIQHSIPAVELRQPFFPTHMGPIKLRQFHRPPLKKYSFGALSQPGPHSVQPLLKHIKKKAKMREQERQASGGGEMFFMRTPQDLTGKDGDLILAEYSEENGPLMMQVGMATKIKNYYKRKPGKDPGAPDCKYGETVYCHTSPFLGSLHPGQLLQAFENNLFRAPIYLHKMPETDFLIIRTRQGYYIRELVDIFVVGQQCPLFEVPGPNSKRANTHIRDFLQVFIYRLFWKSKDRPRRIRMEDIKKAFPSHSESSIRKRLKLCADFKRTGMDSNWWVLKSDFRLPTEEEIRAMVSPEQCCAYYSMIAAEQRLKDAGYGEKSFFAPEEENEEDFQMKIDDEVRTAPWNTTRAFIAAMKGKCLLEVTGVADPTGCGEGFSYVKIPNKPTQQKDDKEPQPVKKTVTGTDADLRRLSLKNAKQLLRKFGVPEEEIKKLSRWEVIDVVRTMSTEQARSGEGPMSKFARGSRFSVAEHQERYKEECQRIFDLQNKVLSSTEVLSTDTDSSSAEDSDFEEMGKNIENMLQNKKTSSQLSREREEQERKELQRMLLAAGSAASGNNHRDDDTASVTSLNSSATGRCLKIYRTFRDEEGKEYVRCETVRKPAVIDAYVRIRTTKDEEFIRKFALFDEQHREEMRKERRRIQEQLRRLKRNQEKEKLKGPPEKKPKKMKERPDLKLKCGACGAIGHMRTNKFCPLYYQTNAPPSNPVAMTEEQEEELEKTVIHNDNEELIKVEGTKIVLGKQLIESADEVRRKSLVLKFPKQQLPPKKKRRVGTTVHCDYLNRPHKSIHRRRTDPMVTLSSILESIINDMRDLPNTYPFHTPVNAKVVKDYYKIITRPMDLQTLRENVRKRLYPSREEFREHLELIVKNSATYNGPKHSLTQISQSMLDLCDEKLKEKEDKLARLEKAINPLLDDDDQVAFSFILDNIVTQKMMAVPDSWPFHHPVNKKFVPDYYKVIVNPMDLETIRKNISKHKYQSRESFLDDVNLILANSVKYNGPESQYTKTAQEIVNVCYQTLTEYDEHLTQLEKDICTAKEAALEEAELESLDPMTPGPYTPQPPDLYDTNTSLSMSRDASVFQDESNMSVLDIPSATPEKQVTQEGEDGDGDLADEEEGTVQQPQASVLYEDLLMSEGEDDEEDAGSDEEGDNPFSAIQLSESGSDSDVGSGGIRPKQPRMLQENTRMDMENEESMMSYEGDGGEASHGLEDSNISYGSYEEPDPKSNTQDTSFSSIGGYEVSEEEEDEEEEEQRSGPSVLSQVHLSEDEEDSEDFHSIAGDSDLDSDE
Histone acetyltransferase KAT2B (Homo sapiens), sequence (Q92831 whole entry, looked up, the tested form may be a part): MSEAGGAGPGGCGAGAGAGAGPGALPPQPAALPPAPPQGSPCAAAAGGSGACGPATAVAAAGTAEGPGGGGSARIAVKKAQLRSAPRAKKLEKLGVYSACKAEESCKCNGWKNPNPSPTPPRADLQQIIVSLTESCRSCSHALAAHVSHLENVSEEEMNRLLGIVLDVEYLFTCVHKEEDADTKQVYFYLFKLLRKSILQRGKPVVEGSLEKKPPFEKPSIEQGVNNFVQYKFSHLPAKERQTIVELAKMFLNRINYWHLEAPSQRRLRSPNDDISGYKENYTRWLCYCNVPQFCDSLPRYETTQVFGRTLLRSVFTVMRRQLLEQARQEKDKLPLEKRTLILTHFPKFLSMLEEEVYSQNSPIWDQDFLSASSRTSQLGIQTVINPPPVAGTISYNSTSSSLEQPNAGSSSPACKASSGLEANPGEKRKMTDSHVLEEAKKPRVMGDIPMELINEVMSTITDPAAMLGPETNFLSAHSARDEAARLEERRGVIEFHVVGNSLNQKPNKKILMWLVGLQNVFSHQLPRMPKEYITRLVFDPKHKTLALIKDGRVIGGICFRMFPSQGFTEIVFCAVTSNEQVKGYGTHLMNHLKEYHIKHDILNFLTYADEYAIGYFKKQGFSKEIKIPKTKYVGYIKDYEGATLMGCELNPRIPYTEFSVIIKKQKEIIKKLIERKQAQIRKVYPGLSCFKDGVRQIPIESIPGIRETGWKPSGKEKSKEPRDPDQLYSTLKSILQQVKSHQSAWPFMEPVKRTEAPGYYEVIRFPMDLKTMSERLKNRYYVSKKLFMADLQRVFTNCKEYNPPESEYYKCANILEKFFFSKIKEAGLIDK
Bromodomain-containing protein 2 (Homo sapiens), sequence (P25440 whole entry, looked up): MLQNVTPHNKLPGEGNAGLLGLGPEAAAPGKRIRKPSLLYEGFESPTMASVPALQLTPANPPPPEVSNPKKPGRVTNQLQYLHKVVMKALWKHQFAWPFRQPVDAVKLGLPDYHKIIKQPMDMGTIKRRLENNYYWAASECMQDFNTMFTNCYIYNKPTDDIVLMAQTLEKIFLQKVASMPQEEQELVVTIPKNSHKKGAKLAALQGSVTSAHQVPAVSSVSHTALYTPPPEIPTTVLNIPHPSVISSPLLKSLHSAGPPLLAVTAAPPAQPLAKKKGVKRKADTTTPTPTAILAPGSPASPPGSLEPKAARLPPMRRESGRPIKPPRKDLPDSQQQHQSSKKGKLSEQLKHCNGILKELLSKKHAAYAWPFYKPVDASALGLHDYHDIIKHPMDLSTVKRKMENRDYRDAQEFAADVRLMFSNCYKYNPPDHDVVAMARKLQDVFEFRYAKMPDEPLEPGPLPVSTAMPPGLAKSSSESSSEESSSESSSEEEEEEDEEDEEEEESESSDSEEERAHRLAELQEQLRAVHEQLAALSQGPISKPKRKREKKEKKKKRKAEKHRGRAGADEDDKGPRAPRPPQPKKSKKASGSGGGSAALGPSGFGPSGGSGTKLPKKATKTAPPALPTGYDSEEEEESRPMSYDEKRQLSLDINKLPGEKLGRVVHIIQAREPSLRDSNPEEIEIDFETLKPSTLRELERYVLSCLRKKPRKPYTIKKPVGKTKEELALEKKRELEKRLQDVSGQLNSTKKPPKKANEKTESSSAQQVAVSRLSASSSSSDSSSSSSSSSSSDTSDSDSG

COc1ccc2c(c1)N(CCC/C=C/c1cccc3c1N[C@@H](C)CC(=O)N3)CCC2
inactive: all assays above

COc1ccc2c(c1)N(CCC/C=C/c1cccc3c1N[C@H](C)CC(=O)N3)CCC2
inactive: all assays above
